Rows were chosen to be rich in hits. Some 3.1% of all compounds tested hit in one or more screens of this group.
MBD2 DNA inh – inhibitors of MBD2 binding to methylated DNA, primary screen, biochemical, TR-FRET, DNA-binding domain, human; Methyl-CpG-binding domain protein 2 (Homo sapiens), Q9UBB5; MBD2 binding to methylated oligonucleotide; inhibition, % at 4.4 µM; 0.31% of 370,000 active; AID 686964, 2013; in the data active = inhibition above about 13%
LEDGF integ inh – blockers of LEDGF/p75-dependent integrase strand transfer – biochemical, TR-FRET, high throughput, primary screen | HIV-1 integrase (with human LEDGF/p75) | TR-FRET IN-LEDGF/p75 DNA integration, Eu/Cy5 | inhibition, % at 3.7 µM | 0.64% of 370,000 active | AID 743269, 2014;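 active = inhibition above the screen-wide mean plus 3 SD, cut at about 13% in these data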;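 also: signal is the Cy5 over europium emission ratio at 671 and 618 nm; 0% = plate median of compound wells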
RBBP9 inhibitor – human RBBP9 inhibitors, primary screen, biochemical, fluorescence polarization, FP-Rh probe, HTS; Serine hydrolase RBBP9 (Homo sapiens), O75884; recombinant RBBP9; inhibition, % at 7.94 µM; 0.2% of 220,000 active; AID 1515, 2009;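 active = inhibition above the campaign mean of all tested compounds plus 3 SD, cut at about 14% in these data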;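 also: plate controls were DMSO wells with RBBP9 for no effect and wells lacking RBBP9 protein for full effect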
Target sequence (O75884 whole entry, looked up): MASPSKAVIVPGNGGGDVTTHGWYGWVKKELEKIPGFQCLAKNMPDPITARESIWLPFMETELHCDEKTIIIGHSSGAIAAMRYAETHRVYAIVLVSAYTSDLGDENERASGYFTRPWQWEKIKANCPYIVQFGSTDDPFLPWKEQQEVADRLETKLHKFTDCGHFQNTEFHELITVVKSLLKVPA
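Measured by: FP readout at 525/598 nm; material: recombinant human RBBP9; also added: Serine-hydrolase probe FP-Rh, 375 nM pre-mixing; medium: Tris buffer pH 8.0, NaCl, Pluronic; replication: one well per compound; doses: one concentration, 7.94 µM nominal, 0.794% DMSO; timing: preincubation 30 min plus labeling 45 min at 25 °C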
UHRF1 MBD2 ctr – UHRF1 methylated DNA binding inhibitors, primary screen, counter-screen for MBD2 inhibitor project, biochemical, TR-FRET, human UHRF1, single concentration | 0.75% of 370,000 active | inhibition, % at 4.4 µM | UHRF1 binding to methylated oligo | AID 687016, 2013;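 also: UHRF1 SRA domain binding a hemimethylated CpG hairpin DNA probe; 0% = median of test compound wells and 100% = reference inhibitor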
PRMT1 FP inh – PRMT1 methyltransferase inhibitors, primary screen, biochemical, fluorescence polarization. Protein arginine N-methyltransferase 1 (Homo sapiens), Q99873. recombinant PRMT1, activity-based probe fluorescence polarization. inhibition, % at 2.79 µM. 1.3% of 370,000 active. AID 652257, 2013;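 active = inhibition above about 21% made by adding two undisclosed values, limit read from the data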
Target sequence (Q99873 whole entry, looked up): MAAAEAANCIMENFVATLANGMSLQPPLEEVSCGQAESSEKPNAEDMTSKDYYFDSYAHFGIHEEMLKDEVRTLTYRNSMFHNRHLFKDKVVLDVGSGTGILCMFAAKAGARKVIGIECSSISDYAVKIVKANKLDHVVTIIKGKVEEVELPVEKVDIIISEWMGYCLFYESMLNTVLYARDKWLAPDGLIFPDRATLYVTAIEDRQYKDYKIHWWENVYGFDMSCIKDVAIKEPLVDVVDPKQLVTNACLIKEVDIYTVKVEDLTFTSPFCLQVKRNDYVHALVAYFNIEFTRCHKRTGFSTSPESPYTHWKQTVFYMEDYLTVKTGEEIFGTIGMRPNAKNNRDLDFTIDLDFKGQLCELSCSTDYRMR
ABHD5 PLIN5 PPI – ABHD5-PLIN5 interaction inhibitors, primary screen, cell lysate, split luciferase complementation, luminescence. Perilipin-5 (Homo sapiens) + 1-acylglycerol-3-phosphate O-acyltransferase ABHD5 (Homo …. Split G. princeps luciferase complementation, 4 h. inhibition, % at 4 µM. 0.78% of 360,000 active;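 active = inhibition above the mean inhibition across every tested compound plus 3 SD, cut at about 22% in these data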;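 also: 0% = DMSO only wells and the 100% control is not disclosed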
UHRF1 ctr MBD2 – UHRF1 methylated DNA binding inhibitors, counter-screen for MBD2 inhibitor project, biochemical, TR-FRET, human UHRF1. inhibition, % at 4.4 µM. 25% of 1,000 active. shares compounds with MBD2 DNA inh. AID 720530, 2013. UHRF1 binding to methylated oligonucleotide;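 also: UHRF1 SRA domain binding a labeled hemimethylated CpG hairpin DNA; 0% = vehicle only and 100% = reference inhibitor with vehicle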
MBD2 DBD conf – inhibitors of MBD2 binding to methylated DNA, confirmation, biochemical, TR-FRET, DNA-binding domain, human. shares compounds with MBD2 DNA inh. TR-FRET MBD2-DBD binding to methylated oligonucleotide. inhibition, % at 4.4 µM. 26% of 1,000 active; in the data active = inhibition above about 14%
IN multimer act – HIV-1 IN multimer formation enhancers, counter-screen for LEDGF/p75 integration inhibitor project, biochemical, TR-FRET | shares compounds with LEDGF integ inh | TR-FRET HIV-1 integrase multimerization | activation, % at 7.7 µM | 17% of 2,000 active | AID 1053131, 2014; in the data active = activation above about 8.9%
TRFRET interf – TR-FRET optical interference artefacts, confirmation, artefact control for LEDGF/p75-dependent integration inhibitor project, biochemical, HIV-1 IN multimerization; shares compounds with LEDGF integ inh; TR-FRET optical interference counterscreen; inhibition, % at 7.7 µM; 2,000 tested, under 10 active;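 active = inhibition above the mean over all tested compounds plus 3 SD, which no compound reached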;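 also: 0% = integrase with antibodies and DMSO and 100% = antibodies without integrase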
LEDGF integ conf – inhibitors of HIV-1 IN-LEDGF/p75 DNA integration, confirmation, biochemical, TR-FRET; shares compounds with LEDGF integ inh; 36% of 2,000 active; AID 1053136, 2014; TR-FRET LEDGF/p75-dependent HIV-1 integration; inhibition, % at 3.7 µM; in the data active = inhibition above about 14%
An asterisk follows results filed as active; · = no result given. Rule as the data show it, unless noted: active = inhibition above about 21%; inactive = the rest.

SMILES	MBD2 DNA inh	LEDGF integ inh	RBBP9 inhibitor	UHRF1 MBD2 ctr	PRMT1 FP inh	ABHD5 PLIN5 PPI	IN multimer act	TRFRET interf	LEDGF integ conf	others
CC(C)S(=O)(=O)N1Cc2ccc(Br)cc2-n2nncc2C1	-2	-6	·	2	-1	·	·	·	·
CCCNC1=C(C)C(=O)C2=C(C1=O)C(COC(N)=O)[C@]1(OC)C3NC3CN21 (some centres undefined)	18*	53*	-8	60*	6	0	19*	-67	63*	UHRF1 ctr MBD2=2;MBD2 DBD conf=0
Cc1cccc(N2C(=O)/C(=C/c3ccc(CN(CCC#N)S(C)(=O)=O)o3)C(=O)NC2=S)c1	-1	25*	1	7	41*	0	1	-4	36*
Cc1c(OC(=O)N(C)C)ccc2c1O/C(=C\c1ccco1)C2=O	2	18*	·	4	17	6	0	-1	-3
COC(=O)C1C(c2ccc(C)cc2)CC2CCC1N2C (centres undefined)	0	2	·	-1	1	·	·	·	·
C=CCCC1(C2=CCCCC2)C(=O)NC(=O)NC1=O	1	1	·	-4	-4	-7	·	·	·
COc1cccc(-c2ccc3c(c2)C2c4cnnn4-c4ccccc4C(=O)N2CC3)c1 (centres undefined)	2	-3	·	-1	-1	·	·	·	·
CCOc1ccc(-n2c(CC)nc3ccccc3c2=O)cc1	8	39*	-7	0	3	-6	-1	4	1
CN(C)Cc1c[nH]c2cc([N+](=O)[O-])ccc12	19*	0	·	-3	-5	8	·	·	·	UHRF1 ctr MBD2=-1;MBD2 DBD conf=-1
COc1ccc(-c2n(-c3ccccn3)c3ccccc3[n+]2-c2ccccn2)cc1	46*	1	0	31*	7	-5	·	·	·	UHRF1 ctr MBD2=74*;MBD2 DBD conf=88*
Cc1ccccc1-n1c(C)cc(/C=C2/C(=O)NC(=O)N(Cc3ccco3)C2=O)c1C	7	49*	-6	11	10	-1	-1	2	0
Cc1cc(/C=C2\C(=O)NC(=O)N(Cc3ccco3)C2=O)c(C)n1-c1ccc(C(=O)O)cc1	7	48*	-2	52*	19	-2	3	-11	10
COC1/C=C/C=C(\C)Cc2cc(O)c(Cl)c(c2)N(C)C(=O)CC(OC(=O)C(C)C)C2(C)OC2C(C)C2CC1(O)NC(=O)O2 (centres undefined)	4	1	·	-1	-1	12	·	·	·
CCOC(=O)CC[C@@H]1CC[C@]2(CCCN(Cc3cccnc3)C2)O1	-1	0	·	-3	1	·	·	·	·
CNc1ccc2nc3ccccc3[n+](C)c2c1	15*	9	·	-15	21*	-20	·	·	·	UHRF1 ctr MBD2=19;MBD2 DBD conf=20*
Cc1ccc2c(C)c3ccc4ccccc4c3c[n+]2c1	72*	1	·	27*	2	17	·	·	·	UHRF1 ctr MBD2=43*;MBD2 DBD conf=83*
CC1([N+](=O)[O-])COP(=O)(Nc2ccc(Cl)cc2)OC1 (centres undefined)	5	-2	·	1	3	-8	·	·	·
COc1ccc(/C=C2/C(=O)NC(=O)N(Cc3ccco3)C2=O)cc1	·	·	-8	·	·	·	·	·	·
COc1ccc(P2(=O)Nc3ccccc3N2)cc1	2	2	-5	-1	-2	-11	·	·	·
NC(=O)c1ccc(N=Cc2c(O)n(Cc3ccco3)c(=O)[nH]c2=O)cc1	23*	57*	-6	60*	13	11	12*	-60	50*	UHRF1 ctr MBD2=18;MBD2 DBD conf=22*
CCOC(=O)C1CCN(/C=C2/C(=O)NC(=O)N(Cc3ccco3)C2=O)CC1	-1	14*	-1	10	9	6	4	-13	3
CC12CC1(C)C(=O)N(c1cc(Cl)cc(Cl)c1)C2=O (centres undefined)	-1	-1	·	-4	-8	1	·	·	·
COc1ccc(Cc2c(O)[nH]c(=S)[nH]c2=O)cc1	7	2	·	0	6	-9	·	·	·
COc1cc2c(cc1OC)-c1c(OC)c(OC)cc3c1[C@H](C2)N(C)CC3	20*	26*	-10	41*	0	-5	2	-8	25*	UHRF1 ctr MBD2=18;MBD2 DBD conf=10
COc1cc(/C=C2\C(=O)NC(=O)N(c3ccccc3)C2=O)c([N+](=O)[O-])cc1OC	1	4	2	-9	4	10	·	·	·
C1CN(P2(N3CC3)=NP(N3CC3)(N3CC3)=NP(N3CC3)(N3CC3)=N2)CCO1 (centres undefined)	1	-2	·	-1	-2	-1	·	·	·
COc1ccc(-n2c(O)c(C(C)=NCC3CCCO3)c(=O)[nH]c2=O)cc1 (centres undefined)	3	-5	-8	4	3	-3	·	·	·
Cc1ccsc1/C=C1\C(=O)NC(=S)N(C)C1=O	-1	1	·	-1	6	5	·	·	·

Screens from PubChem BioAssay.
